# Experimental data: BindingDB's records for doi:10.1021/jm00192a005 (1979)
# Target: T1, Thymidine kinase, cytosolic (Cricetulus griseus, UniProt P09768)
# T1 sequence (P09768 whole entry): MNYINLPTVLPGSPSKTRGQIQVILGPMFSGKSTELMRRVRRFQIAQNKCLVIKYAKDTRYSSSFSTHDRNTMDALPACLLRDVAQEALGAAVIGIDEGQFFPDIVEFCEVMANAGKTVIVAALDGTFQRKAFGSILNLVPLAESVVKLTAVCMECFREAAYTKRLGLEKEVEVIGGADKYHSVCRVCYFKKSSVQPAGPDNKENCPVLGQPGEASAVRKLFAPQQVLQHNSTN
# Experiment: Competitive inhibition of thymidine kinase in BHK21 (C13) cells using thymidine as substrate assessed as formation of TMP by Lineweaver-Burk plot analysis
# Outline: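 BHK21(C13) cells sonicated in 0.05 M NaCl; 100000g supernatant stored in 50% glycerol at 4 °C. Assay in Tris-HCl 0.05 M pH 8.0, ATP 5 mM, MgCl2 2.5 mM, [14C]thymidine at four or more levels from 3.6 to 18 μM, two inhibitor levels plus a no-inhibitor control, duplicates, 10 min at 37 °C. [14C]TMP captured on DEAE-cellulose disks and counted by scintillation; Ki taken from Lineweaver-Burk plots.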
row,Compound,Ki [µM]
1,Nc1cn([C@H]2C[C@H](O)[C@@H](CO)O2)c(=O)[nH]c1=O,450
2,N#Cc1cn([C@H]2C[C@H](O)[C@@H](CO)O2)c(=O)[nH]c1=O,220
3,NCc1cn([C@H]2C[C@H](O)[C@@H](CO)O2)c(=O)[nH]c1=O,1700
4,CCCCCn1c(=O)c(C)cn([C@H]2C[C@H](O)[C@@H](CO)O2)c1=O,72
5,CC(=O)NCC(O)[C@H]1O[C@@H](n2cc(C)c(=O)[nH]c2=O)C[C@@H]1O (stereo partly drawn),270
6,CCC(=O)NCC(O)[C@H]1O[C@@H](n2cc(C)c(=O)[nH]c2=O)C[C@@H]1O (stereo partly drawn),160
7,CCNC[C@H]1O[C@@H](n2cc(C)c(=O)[nH]c2=O)C[C@@H]1O,190
8,CCCCNC[C@H]1O[C@@H](n2cc(C)c(=O)[nH]c2=O)C[C@@H]1O,270
9,CCCCCCNC[C@H]1O[C@@H](n2cc(C)c(=O)[nH]c2=O)C[C@@H]1O,180
10,CCCCCCN(C[C@H]1O[C@@H](n2cc(C)c(=O)[nH]c2=O)C[C@@H]1O)C(C)=O,4400
11,CC(=O)NCCNC[C@H]1O[C@@H](n2cc(C)c(=O)[nH]c2=O)C[C@@H]1O,250
12,CC(=O)N(C)CCN(C)C[C@H]1O[C@@H](n2cc(C)c(=O)[nH]c2=O)C[C@@H]1O,900
13,Cc1cn([C@H]2C[C@H](O)[C@@H](CSCCO)O2)c(=O)[nH]c1=O,800
14,Cc1cn([C@H]2C[C@H](O)[C@@H](CSCCC(=O)O)O2)c(=O)[nH]c1=O,500
15,Cc1cn([C@H]2C[C@H](O)[C@@H](CSCCCC(=O)O)O2)c(=O)[nH]c1=O,1200
16,CC(=O)N[C@H]1C[C@H](n2cc(C)c(=O)[nH]c2=O)O[C@@H]1CO,2500
17,CCS[C@H]1C[C@H](n2cc(C)c(=O)[nH]c2=O)O[C@@H]1CO,12
18,"CC(=O)NC[C@H]1O[C@@H](n2cc(C)c(=O)[nH]c2=O)C[C@@H]1O [N-[(2R,5R)-3-Hydroxy-5-(5-methyl-2,4-dioxo-3,4-dihydro-2H-pyrimidin-1-yl)-tetrahydro-furan-2-ylmethyl]-acetamide]",6500
